The results in this text go back to ChEMBL document CHEMBL1157696, “New oxapolycyclic cage amines with NMDA receptor antagonist and trypanocidal activities” (Bioorg Med Chem, 2010).

For assay [1], the target named is Glutamate NMDA receptor. The experiment in a line: Antagonist activity at NMDA receptor in rat cerebellar granule neurons assessed as inhibition of glutamate-induced increase in intracellular calcium level by fluorometric assay. The assay is classed as functional, cell-based. In outline:
(§1)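 Primary cerebellar granule neuron cultures on poly-L-lysine-coated glass coverslips, used after 7–14 days in vitro. Cells loaded with 6 µM Fura-2 AM for 45 min, then read fluorometrically in Locke-Hepes buffer at 37 °C under mild agitation. Cumulative increasing compound concentrations added after glutamate (100 µM, with 10 µM glycine) or NMDA challenge. Inhibition percentages fitted by variable-slope non-linear regression. At least three experiments on three culture batches.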

Assay [2] deals with Glutamate NMDA receptor. As to the kind of experiment: Antagonist activity at NMDA receptor in rat cerebellar granule neurons assessed as inhibition of NMDA-induced increase in intracellular calcium level by fluorometric assay. The assay is classed as functional, cell-based. In outline:
as §1

Assay [3] relates to Trypanosoma brucei. The experiment in a line: Trypanocidal activity against Trypanosoma brucei 427 bloodstream form assessed as decrease in cell density at 5 ug/mL after 48 hrs by hemocytometry. The format is functional, organism-based.
Assay [4] is filed under the species Mus musculus. The experiment in a line: Inhibition of MAO in mouse cortex at 50 uM by tube luminometry. A digest of the protocol: (§2)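 MAO-Glo luminescent assay of non-specific MAO activity. Enzyme source was a crude mitochondrial preparation from NIH Swiss mouse cortex. Compounds tested at 10 and 50 µM.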
Assay [5] is filed under the species Mus musculus. The experiment in a line: Inhibition of MAO in mouse cortex at 10 uM by tube luminometry. A digest of the protocol:
as §2

The test system of assay [6] is Trypanosoma brucei. As to the kind of experiment: Ratio of compound to amantadine activity against Trypanosoma brucei 427 bloodstream form. The format is functional.
Assay [7] relates to Trypanosoma brucei. The experiment in a line: Trypanocidal activity against Trypanosoma brucei 427 bloodstream form assessed as decrease in cell density after 48 hrs by hemocytometry. The assay is classed as functional, organism-based. The note with it: Trypanosoma brucei, 427, 48 h. A digest of the protocol:
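Bloodstream-form T. brucei strain 427 kept at 37 °C in modified Iscove's medium, pH 7.4. Parasites grown 48 h across a range of drug concentrations, starting at 0.5 × 10⁴ cells/mL. Densities counted by hemocytometer and expressed as percent of control growth to derive IC50 and IC90. Performed in triplicate.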

Calls of active or inactive are those of the source. The rule behind the calls is not given here. Where only a bound is given, the exact number is not on record here.

Take `CN(C)C12CC3CC(C)(CC(C1)c1ccccc13)O2`: the IC50 on Glutamate NMDA receptor [1] worked out at 7.7 µM; on Glutamate NMDA receptor [2], 3.9 µM. In addition, the result in the assay on Trypanosoma brucei [3] was inactive.
In the case of `C#CCN(CC#C)C12CC3CC(CC(C1)c1ccccc13)O2`, the IC50 is > 500 µM on Glutamate NMDA receptor [1] and > 200 µM at Glutamate NMDA receptor [2]. Moreover, the inhibition result in the assay filed under Mus musculus [4] and in the assay filed under Mus musculus [5] was “inactive” throughout. Also, in the assay on Trypanosoma brucei [3], the outcome was inactive.
Take `NC(=O)CNC12CC3CC(CC(C1)c1ccccc13)O2`: the 50% inhibitory concentration (IC50) on Glutamate NMDA receptor [1] was > 500 µM; on Glutamate NMDA receptor [2], > 200 µM. The inhibition entry in the assay filed under Mus musculus [4] and in the assay filed under Mus musculus [5] was “inactive” in each case. In the assay on Trypanosoma brucei [3], the result was inactive.
`NC12CC3CC(CC(C1)c1ccccc13)O2`: the IC50 at Glutamate NMDA receptor [1] came to 408 µM; on Glutamate NMDA receptor [2] it was 35 µM. The result in the assay on Trypanosoma brucei [3] was inactive.
Consider `CCN(CC)C12CC3CC(C)(CC(C1)c1ccccc13)O2`, for which the half-inhibitory concentration (IC50) on Glutamate NMDA receptor [1] came to 22 µM; on Glutamate NMDA receptor [2], 7.7 µM. Besides, the result with Trypanosoma brucei [3] was inactive.
Take `C#CCNC12CC3CC(CC)(CC(C1)c1ccccc13)O2`: the concentration for half-maximal inhibition (IC50) on Glutamate NMDA receptor [1] is > 500 µM; on Glutamate NMDA receptor [2], > 200 µM; in the assay with Trypanosoma brucei [7] it was 15.2 µM. Further, the Ratio result with Trypanosoma brucei [6] is reported as “>=10”. The IC90 in the assay with Trypanosoma brucei [7] was 25.6 µM. Further, the inhibition entry in the assay filed under Mus musculus [4] and in the assay listed under Mus musculus [5] was “inactive” throughout.
In the assay filed under Mus musculus [5], `C#CCN(C)[C@H](C)Cc1ccccc1` displayed an inhibition of 85.5%.
For the molecule `c1ccc(CN(Cc2ccccc2)C23CC4CC(CC(C2)c2ccccc24)O3)cc1`, the figures for the IC50 at Glutamate NMDA receptor [1] and at Glutamate NMDA receptor [2] were > 500 µM and > 200 µM, respectively. Also, the outcome with Trypanosoma brucei [3] was inactive.
In the case of `CC(N)C12CC3CC(CC(C3)C1)C2` (stereo not given) [RIMANTADINE], in the assay on Trypanosoma brucei [7], the 90% effect concentration (IC90) came out at 14 µM.
Turning to `CNC12CC3CC(CC(C1)c1ccccc13)O2`, the concentration for half-maximal inhibition (IC50) on Glutamate NMDA receptor [1] amounted to 28 µM; at Glutamate NMDA receptor [2] it was 6 µM. In the assay on Trypanosoma brucei [3], the outcome was inactive.
Regarding `CC12CC3CC(C)(C1)CC(N)(C3)C2` [MEMANTINE], in the assay on Trypanosoma brucei [7], the IC50 came out at 13.8 µM and the IC90 was determined as 21.4 µM.
Turning to `CCC12CC3CC(N)(CC(C1)c1ccccc13)O2`, the half-inhibitory concentration (IC50) was > 500 µM on Glutamate NMDA receptor [1] and > 200 µM at Glutamate NMDA receptor [2]. Further, in the assay on Trypanosoma brucei [3], the outcome was inactive.
In the same order, the values of `CC12CC3CC(N)(CC(C1)c1ccccc13)O2` are 167 µM, 98 µM and “inactive”.
For `CCC12CC3CC(NCc4ccccc4)(CC(C1)c1ccccc13)O2`, the half-maximal inhibitory concentration (IC50) at Glutamate NMDA receptor [1] was > 500 µM; on Glutamate NMDA receptor [2] it was > 200 µM; in the assay with Trypanosoma brucei [7], 13.9 µM. In addition, in the assay on Trypanosoma brucei [6], the Ratio result is “>=10”. Besides, the IC90 in the assay with Trypanosoma brucei [7] came to 19.9 µM.
As for `c1ccc(CNC23CC4CC(CC(C2)c2ccccc24)O3)cc1`, the results for the IC50 at Glutamate NMDA receptor [1] and at Glutamate NMDA receptor [2] were > 500 µM and > 200 µM, respectively. Besides, the result in the assay with Trypanosoma brucei [3] was inactive.
In the same order, the values of `CN(C)C12CC3CC(CC(C1)c1ccccc13)O2` are 39 µM, 3.8 µM and “inactive”.
In the same order, the values of `CN(Cc1ccccc1)C12CC3CC(CC(C1)c1ccccc13)O2` are > 500 µM, > 200 µM and “inactive”.
For the molecule `CCN(CC)C12CC3CC(CC(C1)c1ccccc13)O2`, the IC50 amounted to 96 µM on Glutamate NMDA receptor [1] and 14 µM on Glutamate NMDA receptor [2].
With `C#CCN(CC#C)C12CC3CC(CC)(CC(C1)c1ccccc13)O2`, the IC50 on Glutamate NMDA receptor [1] is > 500 µM; at Glutamate NMDA receptor [2], > 200 µM; in the assay with Trypanosoma brucei [7] it was 14.6 µM. The Ratio entry in the assay with Trypanosoma brucei [6] is “>=10”. Moreover, the IC90 in the assay on Trypanosoma brucei [7] worked out at 24.1 µM. Moreover, the inhibition entry in the assay listed under Mus musculus [4] and in the assay listed under Mus musculus [5] was “inactive” throughout.
Take `c1ccc2c(c1)C1CC3CC2CC(N2CCCCC2)(C1)O3`: the IC50 on Glutamate NMDA receptor [1] came out at 168 µM; at Glutamate NMDA receptor [2] it was 30 µM.
With `c1ccc(CCNC23CC4CC(CC(C2)c2ccccc24)O3)cc1`, the concentration for half-maximal inhibition (IC50) at Glutamate NMDA receptor [1] is > 500 µM; on Glutamate NMDA receptor [2] it was > 200 µM. In addition, in the assay on Trypanosoma brucei [3], the outcome was inactive.
In the case of `C#CCNC12CC3CC(CC(C1)c1ccccc13)O2`, the IC50 on Glutamate NMDA receptor [1] came out at 115 µM; at Glutamate NMDA receptor [2] it was 34 µM. Besides, the inhibition entry in the assay filed under Mus musculus [4] and in the assay listed under Mus musculus [5] was “inactive” throughout. Further, the result with Trypanosoma brucei [3] was inactive.
